From ChEMBL document CHEMBL1145212, “Fluorinated diaryl sulfides as serotonin transporter ligands: synthesis, structure-activity relationship study, and in vivo evaluation of fluorine-18-labeled compounds as PET imaging agents” (J Med Chem, 2005)

What was measured:
[1] = species on record: Rattus norvegicus; experiment: Regional uptake of [18F]AFA in hippocampus of rat pretreated with compound GBR-12935; n=3; format: functional, organism-based; details: tested as the 18F-labelled form
Summary of the method: (§1)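 Male Sprague-Dawley rats, three per group, received blocker (2 mg/kg iv in saline) or saline only (controls) 10–15 min before about 20 µCi of tail-vein F-18 radioligand. Killed 60 min after tracer. Blood and brain regions weighed and gamma-counted. %ID/g was decay- and tail-corrected; mean ± SD.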

[2] = species on record: Rattus norvegicus; experiment: Regional uptake of [18F]AFA in thalamus of rat pretreated with compound citalopram; n=3; format: functional, organism-based; details: tested as the 18F-labelled form; summary of the method: as §1
[3] = species on record: Rattus norvegicus; experiment: Regional uptake of [18F]AFA in frontal cortex of rat pretreated with compound citalopram; n=3; format: functional, organism-based; details: tested as the 18F-labelled form; summary of the method: as §1
[4] = species on record: Rattus norvegicus; experiment: Regional uptake of [18F]AFA in hypothalamus of rat pretreated with compound 7e; n=3; format: functional, organism-based; details: tested as the 18F-labelled form
[5] = species on record: Rattus norvegicus; experiment: Regional uptake of [18F]-AFA in striatum of rat pretreated with compound GBR-12935; n=3; format: functional, organism-based; details: tested as the 18F-labelled form; summary of the method: as §1
[6] = species on record: Rattus norvegicus; experiment: Regional uptake of [18F]AFA in thalamus of rat pretreated with compound GBR-12935; n=3; format: functional, organism-based; details: tested as the 18F-labelled form; summary of the method: as §1
[7] = target: Sodium-dependent serotonin transporter (Rattus norvegicus) (UniProt P31652); experiment: Specific binding in rat hypothalamus at 90 min postinjection in vivo; format: functional, organism-based; details: tested as the 18F-labelled form
Summary of the method: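 Male Sprague-Dawley rats, n=3 per time point, received about 20 µCi of F-18 radioligand in saline iv by tail vein and were killed at 10–120 min. %ID/g was measured with decay and tail-residual correction. Hypothalamic specific binding = (%ID/g hypothalamus − %ID/g cerebellum)/%ID/g cerebellum; mean ± SD.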

[8] = target: Sodium-dependent serotonin transporter (Rattus norvegicus) (UniProt P31652); experiment: Specific binding of [18F]AFA in rat hypothalamus after GBR-12935 treatment; n=3; format: functional, tissue-based; details: tested as the 18F-labelled form
Summary of the method: (§2)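 Rats, three per group, were pretreated iv with blocker at 2 mg/kg in saline, or with saline as control, 10–15 min before tail-vein F-18 radioligand (about 20 µCi). Killed at 60 min and regional %ID/g determined. Specific binding = (region activity − cerebellum activity)/cerebellum activity; mean ± SD.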

[9] = species on record: Rattus norvegicus; experiment: Regional uptake of [18F]-AFA in striatum of rat pretreated with compound 7e; n=3; format: functional, organism-based; details: tested as the 18F-labelled form
[10] = target: Sodium-dependent serotonin transporter (Rattus norvegicus) (UniProt P31652); experiment: Specific binding of [18F]-AFA in rat striatum after citalopram treatment; n=3; format: functional, tissue-based; details: tested as the 18F-labelled form; summary of the method: as §2
[11] = species on record: Rattus norvegicus; experiment: Regional uptake of [18F]AFA in hippocampus of rat pretreated with compound citalopram; n=3; format: functional, organism-based; details: tested as the 18F-labelled form; summary of the method: as §1
[12] = target: Sodium-dependent serotonin transporter (Homo sapiens, UniProt P31645); experiment: In vitro displacement of [3H]paroxetine from human serotonin transporter expressed in HEK293 cells; format: cell-based
[13] = species on record: Rattus norvegicus; experiment: Regional uptake of [18F]-AFA in hypothalamus of rat pretreated with compound nisoxetine; n=3; format: functional, organism-based; details: tested as the 18F-labelled form; summary of the method: as §1
[14] = target: Sodium-dependent serotonin transporter (Rattus norvegicus) (UniProt P31652); experiment: Specific binding of [18F]AFA in rat frontal cortex after nisoxetine treatment; n=3; format: functional, tissue-based; details: tested as the 18F-labelled form; summary of the method: as §2
[15] = target: Sodium-dependent serotonin transporter (Rattus norvegicus) (UniProt P31652); experiment: Specific binding of [18F]AFA in rat hippocampus after citalopram treatment; n=3; format: functional, tissue-based; details: tested as the 18F-labelled form; summary of the method: as §2
[16] = species on record: Rattus norvegicus; experiment: Regional uptake of [18F]AFA in hypothalamus of rat pretreated with compound citalopram; n=3; format: functional, organism-based; details: tested as the 18F-labelled form; summary of the method: as §1
[17] = species on record: Rattus norvegicus; experiment: Regional uptake of [18F]-AFA in blood of rat pretreated with compound citalopram; n=3; format: functional, organism-based; details: tested as the 18F-labelled form; summary of the method: as §1
[18] = target: Sodium-dependent serotonin transporter (Rattus norvegicus) (UniProt P31652); experiment: Specific binding of [18F]AFA in rat hippocampus after nisoxetine treatment; n=3; format: functional, tissue-based; details: tested as the 18F-labelled form; summary of the method: as §2
[19] = target: Sodium-dependent serotonin transporter (Rattus norvegicus) (UniProt P31652); experiment: Specific binding of [18F]AFA in rat hippocampus after GBR-12935 treatment; n=3; format: functional, tissue-based; details: tested as the 18F-labelled form; summary of the method: as §2
[20] = species on record: Rattus norvegicus; experiment: Regional uptake of [18F]AFA in thalamus of rat pretreated with compound 7e; n=3; format: functional, organism-based; details: tested as the 18F-labelled form
[21] = target: Sodium-dependent serotonin transporter (Rattus norvegicus) (UniProt P31652); experiment: Specific binding of [18F]AFA in rat thalamus after GBR-12935 treatment; n=3; format: functional, tissue-based; details: tested as the 18F-labelled form; summary of the method: as §2
[22] = target: Sodium-dependent serotonin transporter (Rattus norvegicus) (UniProt P31652); experiment: Specific binding of [18F]AFA in rat thalamus after nisoxetine treatment; n=3; format: functional, tissue-based; details: tested as the 18F-labelled form; summary of the method: as §2
[23] = species on record: Rattus norvegicus; experiment: Regional uptake of [18F]AFA in cerebellum of rat pretreated with compound nisoxetine; n=3; format: functional, organism-based; details: tested as the 18F-labelled form; summary of the method: as §1
[24] = species on record: Rattus norvegicus; experiment: Regional uptake of [18F]AFA in cerebellum of rat pretreated with compound citalopram; n=3; format: functional, organism-based; details: tested as the 18F-labelled form; summary of the method: as §1

Chain of Sodium-dependent serotonin transporter (Rattus norvegicus) (P31652 whole entry): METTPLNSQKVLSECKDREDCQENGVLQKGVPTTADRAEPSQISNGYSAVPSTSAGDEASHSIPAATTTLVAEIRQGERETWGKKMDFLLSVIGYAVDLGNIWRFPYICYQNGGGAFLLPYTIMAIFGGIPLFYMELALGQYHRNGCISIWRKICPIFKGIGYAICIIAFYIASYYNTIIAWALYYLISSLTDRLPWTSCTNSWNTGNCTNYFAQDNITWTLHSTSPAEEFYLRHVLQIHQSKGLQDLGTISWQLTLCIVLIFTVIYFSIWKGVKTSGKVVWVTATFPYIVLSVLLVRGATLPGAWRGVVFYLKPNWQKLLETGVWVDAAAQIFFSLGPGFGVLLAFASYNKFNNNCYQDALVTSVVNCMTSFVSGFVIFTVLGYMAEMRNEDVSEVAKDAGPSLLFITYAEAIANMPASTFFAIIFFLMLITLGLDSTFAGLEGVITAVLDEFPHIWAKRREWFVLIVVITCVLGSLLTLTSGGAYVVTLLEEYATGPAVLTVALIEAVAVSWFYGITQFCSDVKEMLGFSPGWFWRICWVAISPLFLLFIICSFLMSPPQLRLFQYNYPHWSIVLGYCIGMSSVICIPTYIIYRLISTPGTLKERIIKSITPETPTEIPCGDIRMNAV
Chain of Sodium-dependent serotonin transporter (P31645 whole entry): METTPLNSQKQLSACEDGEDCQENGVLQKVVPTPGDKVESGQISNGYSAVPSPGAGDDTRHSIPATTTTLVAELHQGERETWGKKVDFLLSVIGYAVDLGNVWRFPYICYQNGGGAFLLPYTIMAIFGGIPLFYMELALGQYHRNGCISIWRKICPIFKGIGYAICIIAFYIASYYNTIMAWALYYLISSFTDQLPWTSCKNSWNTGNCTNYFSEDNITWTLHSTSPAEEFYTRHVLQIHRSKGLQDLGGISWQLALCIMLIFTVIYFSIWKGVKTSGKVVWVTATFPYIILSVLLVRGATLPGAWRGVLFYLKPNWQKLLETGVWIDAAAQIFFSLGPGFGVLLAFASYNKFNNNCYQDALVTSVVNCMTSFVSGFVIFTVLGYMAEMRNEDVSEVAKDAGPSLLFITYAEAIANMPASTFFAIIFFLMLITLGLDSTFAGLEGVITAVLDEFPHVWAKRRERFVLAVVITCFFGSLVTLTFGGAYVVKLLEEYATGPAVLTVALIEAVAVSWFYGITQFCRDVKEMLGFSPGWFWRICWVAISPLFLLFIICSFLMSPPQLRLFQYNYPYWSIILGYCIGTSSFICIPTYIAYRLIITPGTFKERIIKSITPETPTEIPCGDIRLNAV

Specific binding (dimensionless ratio) [7]: 4.36
Specific binding [8]: 3.85 %ID/g
Specific binding [10]: 0.5 %ID/g
Ki [12]: 1.83 nM
Specific binding [14]: 1.82 %ID/g
Specific binding [15]: 0.54 %ID/g
Specific binding [18]: 1.63 %ID/g
Specific binding [19]: 2.18 %ID/g
Specific binding [21]: 3.38 %ID/g
Specific binding [22]: 3.56 %ID/g
Structure (SMILES): CN(C)Cc1ccccc1Sc1ccc(CCF)cc1N
Uptake [1]: 0.18 %ID/g
Uptake [2]: 0.11 %ID/g
Uptake [3]: 0.08 %ID/g
Uptake [4]: 0.15 %ID/g
Uptake [5]: 0.2 %ID/g
Uptake [6]: 0.25 %ID/g
Uptake [9]: 0.11 %ID/g
Uptake [11]: 0.09 %ID/g
Uptake [13]: 0.33 %ID/g
Uptake [16]: 0.12 %ID/g
Uptake [17]: 0.08 %ID/g
Uptake [20]: 0.14 %ID/g
Uptake [23]: 0.07 %ID/g
Uptake [24]: 0.06 %ID/g
